The source of these data is ChEMBL document CHEMBL5252539, “In vitro biological evaluation of new antimycobacterial salicylanilide-tuftsin conjugates” (Eur J Med Chem, 2017).

One may read the MIC as the smallest concentration in the dilution series that meets the test's criterion for growth inhibition.

Assay [1] has as its system Mycobacterium tuberculosis. Kind of assay: Antimycobacterial activity against isoniazid and rifampicin resistant Mycobacterium tuberculosis A8 ATCC 35822 assessed as reduction in bacterial growth after 28 days by serial dilution method. The format is functional. The following applies: A8 ATCC 35822, 672 h, time 28 day. A digest of the protocol: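 Broth MIC in Sula semisynthetic medium, pH 6.5; 4-week incubation, with 21-day values […] where indicated. Drug-free inoculated bacteria served as growth control. MIC also expressed as drug content (µg/mL) = MIC (µM) × average SAL molar mass × number of SAL per conjugate / 1000.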

Assay [2] deals with Mycobacterium tuberculosis. As to the kind of experiment: Antimycobacterial activity against isoniazid and rifampicin resistant Mycobacterium tuberculosis A8 ATCC 35822 assessed as reduction in colony forming unit after 28 days by serial dilution method. Type of assay: functional, organism-based. As to conditions: time 28.0 day. A digest of the protocol: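 After the 4-week MIC incubation in Sula semisynthetic medium (pH 6.5), growth inhibition confirmed by plating on Löwenstein-Jensen solid medium and counting colony forming units.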

Molecules are shown by their SMILES. Values after ≈ are worked out from the molar mass of the structure shown. Active and inactive are the calls of the source. *1 amine or outer side, *2 acyl side, *3 side chain or, on linkers, in order; H or OH if unused. Where a SMILES comes first, the peptide text is derived from it. [ ]: non-standard residue; d: D form. The star is where a group is joined. X1 = C/C(=N\OCC(=O)[*:2])c1ccc(N[*:1])cc1; Benzoyl(5-Br-2-OH) = O=C(c1cc(Br)ccc1O)*

Take `O=C(Nc1ccc(C(F)(F)F)cc1)c1cc(Cl)ccc1O`: in assay [1], the MIC amounted to 1.6 µM (≈ 0.505 µg/mL).

Consider `NNC(=O)c1ccncc1` [ISONIAZID], for which the MIC in assay [1] stood at 7.3 µM (≈ 1 µg/mL). In addition, the result in assay [2] was Active.

Consider `C/C(=N\OCC(=O)NCC(=O)N[C@@H](Cc1ccccc1)C(=O)N[C@@H](CC(C)C)C(=O)NCC(=O)N[C@H](C(=O)N[C@@H](CCCCN)C(=O)N1CCC[C@H]1C(=O)N[C@@H](CCCCN)C(=O)NCC(=O)O)[C@@H](C)O)c1ccc(NC(=O)c2cc(Br)ccc2O)cc1` ({Benzoyl(5-Br-2-OH)}-[X1]GFLGTKPKG-OH), for which the MIC in assay [1] turned out to be 77.3 µM (≈ 100 µg/mL). Further, the outcome in assay [2] was Active.

Turning to `O=C(Nc1ccc(Cl)c(Cl)c1)c1cc(Cl)ccc1O`, the MIC in assay [1] was 1.6 µM (≈ 0.507 µg/mL).

As for `O=C(Nc1ccc(Cl)c(Cl)c1)c1cc(Br)ccc1O`, the MIC in assay [1] came out at 2.8 µM (≈ 1.01 µg/mL).

As for `C/C(=N\OCC(=O)N[C@H](C(=O)N[C@@H](CCCCN)C(=O)N1CCC[C@H]1C(=O)N1CCC[C@H]1C(=O)N[C@@H](CCCNC(=N)N)C(=O)O)[C@@H](C)O)c1ccc(NC(=O)c2cc(Br)ccc2O)cc1`, the MIC in assay [1] stood at 101 µM (≈ 100 µg/mL).

Take `C/C(=N\OCC(=O)NCC(=O)N[C@@H](Cc1ccccc1)C(=O)N[C@@H](CC(C)C)C(=O)NCC(=O)N[C@H](C(=O)N[C@@H](CCCCN)C(=O)N1CCC[C@H]1C(=O)N[C@@H](CCCCN)C(=O)NCC(N)=O)[C@@H](C)O)c1ccc(NC(=O)c2cc(Br)ccc2O)cc1` ({Benzoyl(5-Br-2-OH)}-[X1]GFLGTKPKG-NH2): the MIC in assay [1] was determined as 77.4 µM (≈ 100 µg/mL). Besides, in assay [2], the result was Active.

For `C/C(=N\OCC(=O)N[C@H](C(=O)N[C@@H](CCCCN)C(=O)N1CCC[C@H]1C(=O)N[C@@H](CCCNC(=N)N)C(=O)O)[C@@H](C)O)c1ccc(NC(=O)c2cc(Br)ccc2O)cc1` ({Benzoyl(5-Br-2-OH)}-[X1]TKPR-OH), the MIC in assay [1] stood at 112 µM (≈ 100 µg/mL). In addition, the result in assay [2] was Active.

As for `C/C(=N\OCC(=O)N[C@H](C(=O)N[C@@H](CCCCN)C(=O)N1CCC[C@H]1C(=O)N[C@@H](CCCCN)C(=O)NCC(N)=O)[C@@H](C)O)c1ccc(NC(=O)c2cc(Br)ccc2O)cc1` ({Benzoyl(5-Br-2-OH)}-[X1]TKPKG-NH2), the MIC in assay [1] was 109 µM (≈ 100 µg/mL). The result in assay [2] was Active.

Take `O=C(Nc1ccc(C(F)(F)F)cc1)c1cc(Br)ccc1O`: the minimal inhibitory concentration (MIC) in assay [1] is 2.8 µM (≈ 1.01 µg/mL).

As for `C/C(=N\OCC(=O)NCC(=O)N[C@@H](Cc1ccccc1)C(=O)N[C@@H](CC(C)C)C(=O)NCC(=O)N[C@H](C(=O)N[C@@H](CCCCN)C(=O)N1CCC[C@H]1C(=O)N[C@@H](CCCNC(=N)N)C(=O)O)[C@@H](C)O)c1ccc(NC(=O)c2cc(Br)ccc2O)cc1`, the MIC in assay [1] amounted to 79.1 µM (≈ 100 µg/mL).

As to `CC(=O)c1ccc(NC(=O)c2cc(Br)ccc2O)cc1`, in assay [1], the MIC came to 15 µM (≈ 5.01 µg/mL). In addition, the outcome in assay [2] was Active.

As to `CC(=O)c1ccc(NC(=O)c2cc(Cl)ccc2O)cc1`, the MIC in assay [1] worked out at 17.3 µM (≈ 5.01 µg/mL). Further, in assay [2], the result was Active.

Turning to `C/C(=N\OCC(=O)NCC(=O)N[C@@H](Cc1ccccc1)C(=O)N[C@@H](CC(C)C)C(=O)NCC(=O)N[C@H](C(=O)N[C@@H](CCCCN)C(=O)N1CCC[C@H]1C(=O)N1CCC[C@H]1C(=O)N[C@@H](CCCNC(=N)N)C(=O)O)[C@@H](C)O)c1ccc(NC(=O)c2cc(Br)ccc2O)cc1`, the MIC in assay [1] was found to be 73.5 µM (≈ 100 µg/mL).

Regarding `C/C(=N\OCC(=O)N[C@H](C(=O)N[C@@H](CCCCN)C(=O)N1CCC[C@H]1C(=O)N[C@@H](CCCCN)C(=O)NCC(=O)O)[C@@H](C)O)c1ccc(NC(=O)c2cc(Br)ccc2O)cc1` ({Benzoyl(5-Br-2-OH)}-[X1]TKPKG-OH), the MIC in assay [1] turned out to be 109 µM (≈ 100 µg/mL). Further, the outcome in assay [2] was Active.

Turning to `O=Cc1ccc(O)c(C(=O)Nc2ccc(C(F)(F)F)cc2)c1`, the MIC in assay [1] is 64.7 µM (≈ 20 µg/mL). The outcome in assay [2] was Active.
